According to PMC8851504 (Proceedings of the National Academy of Sciences of the …, 2022):
Bridge positions count the residues as written; N and C are the ends. Ends that are not written are not given here.

Legend:
[1] = system: hypersensitivity of the injected paw in mice; assay: Time course of hypersensitivity; assay type: in vivo, mouse (C57BL/6J); settings: intraplantar injection in mice
Method in brief: (§1)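 Male C57BL/6J mice (5 wk old) were given 200 pmol test compound, or vehicle alone, by shallow intraplantar hind-paw injection in 20 µL saline with 0.1% BSA. After 30 min acclimatisation on bar-bottom enclosures, paw-withdrawal thresholds were measured. Mechanical thresholds used automatic von Frey and thermal thresholds an automated thermal device. Readings were taken 3 d before injection and at 1 h–7 d, blinded, n = 6/group, two-way ANOVA with Šídák's test.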

[2] = system: human ErbB1 receptor (hErbB1) transiently expressed in HEK293T cells; assay: BRET assay of ligand-induced ErbB1 activation; assay type: cell-based; settings: for Agonism at / potency on mammalian ErbB1 (summary in words): summary statement
[3] = system: Erk1/2 phosphorylation downstream of human ErbB1 in HEK293 cells; assay type: cell-based; settings: comparison with hEGF; 2.5 or 10 nM; n = 3
Method in brief: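 HEK293 cells at ~80% confluence were transfected with 15 ng human ErbB1 plasmid (Lipofectamine LTX) and grown 24 h in DMEM with 10% FBS. […] RIPA lysates containing protease and phosphatase inhibitors were run on SDS-PAGE and probed for phospho-Erk1/2 and GAPDH by fluorescent immunoblot. Phospho-Erk was normalised to GAPDH; n = 3, one-way ANOVA with Šídák's test.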

[4] = system: crickets (Acheta domesticus); assay: Cricket righting assay after injection; assay type: in vivo; settings: intraabdominal injection, up to 41 nmol/g (as stated in main text)
Method in brief: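 House crickets (average mass 50 mg) received intraabdominal injections of 2 μL water or test compound at 1.4 to 41.5 nmol/g. Each cricket was then placed on its back and the time taken to right itself was recorded. Treated and water groups were compared by one-way ANOVA with Šídák's test.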

paw inflammation in mice = assay: Paw inflammation: visual inspection and paw thickness by calipers; assay type: in vivo, mouse (C57BL/6J); settings: 200 pmol i.pl.; over the time course of the experiment
Method in brief: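 In male C57BL/6J mice, 200 pmol test compound, or vehicle alone, was injected intraplantar in 20 µL saline with 0.1% BSA. The injected paw was inspected for swelling and reddening at each time point up to 7 d. At 3 d, both hind paws were measured with electronic calipers and expressed as an ipsilateral/contralateral ratio. Groups were n = 6, compared by unpaired t test.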

[5] = system: paw-withdrawal threshold to thermal stimulus in mice; assay: Paw-withdrawal threshold to thermal stimulus; assay type: in vivo, mouse (C57BL/6J); settings: 200 pmol i.pl.; measured 1 h to 7 d; vs saline; n = 6 per group
Method in brief: as §1

[6] = system: paw-withdrawal threshold to mechanical stimulus in mice; assay: Paw-withdrawal threshold to mechanical stimulus; assay type: in vivo, mouse (C57BL/6J); settings: 200 pmol i.pl.; measured 1 h to 7 d; vs saline; n = 6 per group
Method in brief: as §1

[7] = system: fruit flies (Drosophila melanogaster); assay: Fruit fly paralysis/survival assay after injection; assay type: in vivo; settings: intraabdominal injection, up to 41 nmol/g (as stated in main text)
[8] = system: sheep blowflies (Lucilia cuprina); assay: Sheep blowfly paralysis/survival assay after injection; assay type: in vivo; settings: intraabdominal injection, up to 41 nmol/g (as stated in main text)

Substance	Hypersensitivity of the injected paw (summary in words) [1]	Agonism at / potency on mammalian ErbB1 (summary in words) [2]	Erk1/2 phosphorylation compared with hEGF [3]	Activity at hErbB1 (in words) ([2]; BRET, HEK293T cells, Fig. 3A: stimulation with 100 nM ligand)	Effect on crickets after injection [4]	Visual signs of inflammation (e.g., redness or swelling) (paw inflammation in mice)	Paw-withdrawal threshold to thermal stimulus [5]	Paw-withdrawal threshold to mechanical stimulus [6]	Effect on fruit flies after injection [7]	Effect on blowflies after injection [8]
Mg1a (GDISDYGDPCSDDLKDYCIHGDCFFLKELNQPACRCYTGYYGSRCEHIDHN; disulfide 10-23, 18-34, 36-45)	long-lasting hypersensitivity	potent agonist of the mammalian EGF receptor ErbB1	–	–	–	–	–	–	–	–
rMg1a: Mg1a produced by recombinant expression in bacteria with an additional Gly residue at the N terminus (GDISDYGDPCSDDLKDYCIHGDCFFLKELNQPACRCYTGYYGSRCEHIDHN; not fully specified; left off: His6, N-terminal, cleaved | MBP, N-terminal, cleaved)	–	potent ligand of mammalian ErbB1 with activity comparable to that of hEGF	equivalent to that caused by hEGF	active at hErbB1	no effect	no visual signs of inflammation	significant decrease	significant decrease	no effect	no effect
